OXTR potentiator = human OXTR potentiation; activation, % at 3 µM; AID 2445; CHO-OTR cells, Fluo-8 calcium fluorescence, potentiator mode; 0% = oxytocin EC15, 100% = EC100; 320,000 compounds, 0.061% hits; P30559;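 active means activation above that plate's cutoff, the mean activation of tested compounds plus 3 SD, cut at about 6.6% in these data, passing the limit was not always enough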;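 further: 100% uses oxytocin at 75 nM as the full agonist control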
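Replication – single well per compound, singlicate · Assay system – CHO cell line stably expressing human OTR · Timing – 6 min pre-incubation, 100 s read · Measure – normalized max/min fluorescence ratio, % activation · Doses – 3.0 µM, one dose · Detection – Fluo-8 calcium dye fluorescence · Probe or stimulus – oxytocin near EC15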
TRPML3 ag = activates the human TRPML3 channel. activation, % at 3 µM. HEK293 TRPML3-YFP, Fluo-8 calcium fluorescence; 100% = the carbachol control signal. AID 1448. Q8TDD5. 220,000 compounds, 0.29% hits;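 active means activation above its plate's cutoff, the mean activation of the plate's test wells plus 3 SD, cut at about 12% in these data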;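 further: 0% = DMSO only wells and 100% = carbachol wells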
Target sequence (Q8TDD5 whole entry, looked up): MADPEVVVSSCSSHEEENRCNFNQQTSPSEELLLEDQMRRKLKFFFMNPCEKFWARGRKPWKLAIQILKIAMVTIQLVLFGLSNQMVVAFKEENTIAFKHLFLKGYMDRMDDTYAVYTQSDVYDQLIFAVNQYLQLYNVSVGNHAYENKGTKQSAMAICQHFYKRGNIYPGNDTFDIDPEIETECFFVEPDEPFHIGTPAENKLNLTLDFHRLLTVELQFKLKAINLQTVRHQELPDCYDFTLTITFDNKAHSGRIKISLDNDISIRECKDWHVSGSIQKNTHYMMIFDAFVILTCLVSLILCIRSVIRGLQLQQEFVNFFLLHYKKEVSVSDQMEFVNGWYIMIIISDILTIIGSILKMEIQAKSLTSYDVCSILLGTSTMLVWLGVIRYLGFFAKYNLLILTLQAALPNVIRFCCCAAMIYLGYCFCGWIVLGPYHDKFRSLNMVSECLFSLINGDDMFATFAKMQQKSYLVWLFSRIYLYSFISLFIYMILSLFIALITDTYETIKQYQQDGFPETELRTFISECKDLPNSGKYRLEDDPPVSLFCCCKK
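Test system: HEK293 cells stably carrying human TRPML3-YFP; Doses: single dose, 3 µM final nominal compound, 0.3% DMSO final; Schedule: dye loading 1 h 37 °C then 30 min ambient, 125 s read; Technique: Fluo-8 calcium fluorescence; Benchmarks: high control carbachol 87 µM, low control DMSO.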
OXTR agonist = activates the human oxytocin receptor. CHO-OTR cells, Fluo-8 calcium fluorescence; normalized: DMSO 0%, oxytocin 100%. 320,000 compounds, 0.32% hits. activation, % at 3 µM;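 active means activation above the mean of all tested compounds plus 3 SD, cutoff set per screening run, cut at about 20% in these data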;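 further: peak over basal fluorescence ratio from a 100 s FLIPR kinetic read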
zfTRPN1 agonist = zebrafish TRPN1 (NompC) channel agonism; AID 1424; HEK293 zebrafish TRPN1-YFP, Fluo-8 calcium fluorescence; 100% = response to 87 µM carbachol; activation, % at 3 µM; 220,000 compounds, 0.18% hits;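 active means activation above its plate's cutoff, the mean activation of test wells on that plate plus 3 SD, cut at about 19% in these data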;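 further: 0% = DMSO alone and 100% = 87 µM carbachol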
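Material – zebrafish TRPN1-YFP in HEK293 cells · Doses – 3 µM single point · Schedule – dye 1 h 37 °C plus 30 min RT · Signal – Fluo-8 calcium fluorescence, excitation 470-495 nm, emission 515-575 nm · Read-out – % activation versus carbachol response · Control set – carbachol high, DMSO low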
V1aR counter = counter-screen for oxytocin receptor agonists: human V1a receptor agonists | P37288 | CHO-V1R cells, Fluo-8 calcium fluorescence, agonist mode; 0% DMSO, 100% 3 nM vasopressin | activation, % at 3 µM | 320,000 compounds, 0.25% hits;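 active means activation above the mean activation of all tested compounds plus 3 SD, per screening run, cut at about 20% in these data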;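 further: signal is peak over basal fluorescence ratio across a 100 second FLIPR read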
V1aR agonist cf = confirmation of human vasopressin V1a receptor agonists; shares compounds with V1aR counter; CHO-V1R cells, Fluo-8 calcium fluorescence, agonist; activation, % at 3 µM; 180 compounds, 20% hits;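 active means average activation exceeds primary screen hit cutoff, cut at about 21% in these data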;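 further: peak over basal fluorescence ratio during a 100 s FLIPR read; 0% = DMSO only wells and 100% = 3 nM vasopressin wells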
OXTR counter = OXTR agonism, counter-screen for V1R agonists; shares compounds with V1aR counter; CHO-OTR cells, Fluo-8 calcium fluorescence, agonist; activation, % at 3 µM; 180 compounds, 10% hits;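 active means mean activation over three repeats above the cutoff from the earlier oxytocin receptor agonist screen, cut at about 20% in these data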;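 further: peak over minimum fluorescence ratio within a 100 second FLIPR read; 0% = DMSO only wells and 100% = oxytocin high control wells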
Numbers without * were called inactive; / = no result given. Only some compounds are listed: those with a hit (about 0.58% of all), similar ones and a draw of the others.

SMILES	OXTR potentiator	TRPML3 ag	OXTR agonist	zfTRPN1 agonist	V1aR counter	V1aR agonist cf	OXTR counter
COc1ccccc1N1C(=O)c2cccc3c(N(C)CCO)ccc(c23)C1=O	-10	/	18	/	31*	18	11
O=C(Cc1c(F)cccc1Cl)Nc1nc2ccccc2s1	-20	0	1	0	22*	2	-1
C#CCOCCOCCOCCNc1nc(N2CCN(C(=O)CCCCCCCCCCNC(=O)[C@H](CCCCN)n3cc(CCCC(=O)O)nn3)CC2)nc(N2CCN(C(=O)CCCCCCCCCCNC(=O)[C@@H]([C@H](C)O)n3cc(C)nn3)CC2)n1	-3	/	7	/	21*	5	2
Cn1cccc1Cc1nnc(SCC(=O)NCc2ccccc2)n1-c1ccc(F)cc1	-2	0	0	0	0	/	/
C[C@H](CO)N1C[C@H](C)[C@@H](CN(C)Cc2ccc(-c3ccccc3)cc2)Oc2c(NS(=O)(=O)c3cn(C)cn3)cccc2C1=O	-4	/	1	/	77*	-1	1
Cc1ccc(/C=N/NC(=O)c2nnn(-c3nonc3N)c2-c2ccc3c(c2)OCO3)s1	-4	/	12	/	30*	14	3
Nc1nonc1-n1nnc(C(=O)N/N=C/c2cccnc2)c1CSc1ccc(Cl)cc1	-8	/	15	/	21*	3	5
Cc1cc(-c2ccccc2C(=O)O)on1	-13	1	0	0	0	/	/
O=[N+]([O-])c1ccc(/C=N/Nc2nc(N3CCCCCC3)nc(N3CCCCCC3)n2)o1	-8	1	-2	1	-2	/	/
COc1ccc(CNc2ncnc3c2[nH]c2cc(OC)c(OC)cc23)cc1	-12	3	1	4	1	/	/
CCOc1ccccc1OCC(=O)Nc1ccc(OC)c(S(=O)(=O)N2CCCCC2)c1	-8	/	0	/	1	/	/
CC(C)Cn1c(-c2ccc(Br)cc2)c[nH]c1=S	-24	-1	8	-4	35*	0	-1
O=C(Nc1ccc(N2CCOCC2)cc1)Nc1ccc(Cl)c(Cl)c1	-8	3	17	2	21*	11	10
COc1cccc(-c2c(C(=O)N/N=C(\C)c3ccc(Cl)s3)nnn2-c2nonc2N)c1	-6	/	18	/	25*	8	1
Cc1ccc(NS(=O)(=O)c2ccc(C(=O)N3CCCCCC3)cc2)cc1	-12	/	14	/	21*	13	17
O=C(c1ccc(CN2CCc3ccccc3C2)cc1)N1CCN(c2ccccc2)CC1	-5	1	0	2	3	/	/
CC(OC(=O)CN1C(=O)NC2(CCCC2)C1=O)C(=O)Nc1cccc(Cl)c1 (stereo not given)	-4	/	0	/	5	/	/
O=C(Nc1ccc(OCc2ccccc2)cc1)c1ccccc1	-5	0	0	-1	-1	/	/
COC(=O)c1cccc(-n2nnnc2SCC(=O)Nc2cc(C)on2)c1	-7	-1	-2	-2	-1	/	/
CCOC(=O)c1c(NC(=O)CC)sc2c1CCN(Cc1ccccc1)C2	-5	/	4	/	22*	3	8
COc1cccc(-c2c(C(=O)N/N=C/c3ccsc3)nnn2-c2nonc2N)c1	-8	/	8	/	25*	17	5
CCC(NC(=O)c1cc(COc2ccc(C)nc2)on1)c1ccc(C)cc1 (stereo not given)	-18	/	12	/	23*	13	13
O=C(c1ccccc1NS(=O)(=O)c1ccc(F)cc1)N1CCc2ccccc21	-5	0	-2	-1	24*	4	0
CCCc1ncc(C(=O)c2ccc(OC)cc2)n1C	-1	1	0	1	0	/	/
Cc1cc(C(=O)Nc2c(C)nn(Cc3c(Cl)cccc3Cl)c2C)no1	1	1	0	0	1	/	/
SMILES	OXTR potentiator	TRPML3 ag	OXTR agonist	zfTRPN1 agonist	V1aR counter	V1aR agonist cf	OXTR counter
O=C(Nc1ccc(Cl)cc1)Nc1ccc(N2CCOCC2)cc1	-14	1	2	3	3	/	/
CC1=NN(c2ccc(Cl)cc2)C(=O)C1C(c1cccc(O)c1)c1c(C)[nH]n(-c2ccc(Cl)cc2)c1=O (stereo not given)	-9	3	13	3	20*	2	1
C#CCOCCOCCOCCNc1nc(N2CCN(C(=O)CCCCCCCCCCNC(=O)[C@@H](CCC(=O)O)n3cc(CCCCCN)nn3)CC2)nc(N2CCN(C(=O)CCCCCCCCCCNC(=O)[C@H]([C@@H](C)CC)n3cc(CCCCCN)nn3)CC2)n1	-13	/	15	/	12	/	/
COc1cc(C=NNc2ccc(S(=O)(=O)Nc3ccccc3C(=O)O)cc2[N+](=O)[O-])ccc1O	-6	/	0	/	-1	/	/
CCOC(=O)c1[nH]c(CN2CCN(c3ccc(OC)cc3)CC2)c(C(=O)OCC)c1C	-29	/	18	/	24*	12	22*
CCCOc1ccc(-c2c(C(=O)N/N=C/c3ccncc3)nnn2-c2nonc2N)cc1	-13	/	9	/	21*	0	0
COc1ccc(NC(=O)CSc2nc3nc(C)cc(C)c3c(=O)[nH]2)cc1	6	/	-1	/	23*	0	-1
CCOC(=O)Nc1ccc(C(=O)c2ccncc2)cc1	-14	/	0	/	20*	0	0
COC(=O)c1onc(-c2c(C)cc(C)cc2C)c1C(=O)OC	-6	-1	-2	-3	2	/	/
CCOC(=O)c1ccccc1NC(=O)CN1CCC(n2nnc3cc(C(F)(F)F)ccc32)CC1	-3	1	-1	1	0	/	/
Oc1ccc(Cl)cc1/C=N/c1nccs1	-9	0	0	0	0	/	/
C#CCOCCOCCOCCNc1nc(N2CCN(C(=O)CCCCCCCCCCNC(=O)[C@H]([C@@H](C)CC)n3cc(CCCCCN)nn3)CC2)nc(N2CCN(C(=O)CCCCCCCCCCNC(=O)[C@H](CCCCN)n3cc(CCCC(=O)O)nn3)CC2)n1	-7	/	9	/	20*	2	1
Cc1c(NC(=O)CSc2ccccc2C(=O)Nc2cccnc2)c(=O)n(-c2ccccc2)n1C	1	0	0	2	31*	-1	-1
O=C(NC(Nc1nc2ccc([N+](=O)[O-])cc2s1)(C(F)(F)F)C(F)(F)F)c1cccnc1	-12	10	17	18	14	/	/
CN(CC(=O)Nc1ccc(Cl)c(C(F)(F)F)c1)C(=O)CCc1nc2ccccc2c(=O)[nH]1	-1	/	1	/	0	/	/

Assay outcomes as filed in PubChem.
